For 22 compounds, Activity, inhibition and EC50 results are on record in ChEMBL document CHEMBL4414622, “Synthesis, Purification, and Selective β2-AR Agonist and Bronchodilatory Effects of Catecholic Tetrahydroisoquinolines from Portulaca oleracea” (J Nat Prod, 2019).

As a reminder, the EC50 is the concentration needed to bring the measured effect to its halfway point.

The target in assay [1] is Beta-1 adrenergic receptor (Homo sapiens) (UniProt P08588). Briefly: Agonist activity at human beta1 adrenergic receptor expressed in CHOK1 cells co-expressing Galpha15 assessed as increase in calcium influx by measuring fluorescence intensity at 100 uM by FLIPR assay relative to epinephrine. The class given is functional, cell-based. In outline:
(§1)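 Stably transfected CHO-K1/Gα15 lines (ADRB1, ADRB2 or ADRA1B) grown in Ham's F12 with 10% FBS, Zeocin and Hygromycin B at 37 °C. Seeded 1.5 × 10⁴ cells/well, 18 h, then Calcium 4 dye 1 h at 37 °C and 15 min room temperature. Compound (100 μM) added at 21 s of a 120 s FLIPR Tetra read. Stocks were 100 mM in DMSO, diluted in HBSS/20 mM HEPES pH 7.4. n = 4.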

The target of assay [2] is T1, Alpha-1B adrenergic receptor (Homo sapiens) (UniProt P35368).
T1 sequence (whole entry): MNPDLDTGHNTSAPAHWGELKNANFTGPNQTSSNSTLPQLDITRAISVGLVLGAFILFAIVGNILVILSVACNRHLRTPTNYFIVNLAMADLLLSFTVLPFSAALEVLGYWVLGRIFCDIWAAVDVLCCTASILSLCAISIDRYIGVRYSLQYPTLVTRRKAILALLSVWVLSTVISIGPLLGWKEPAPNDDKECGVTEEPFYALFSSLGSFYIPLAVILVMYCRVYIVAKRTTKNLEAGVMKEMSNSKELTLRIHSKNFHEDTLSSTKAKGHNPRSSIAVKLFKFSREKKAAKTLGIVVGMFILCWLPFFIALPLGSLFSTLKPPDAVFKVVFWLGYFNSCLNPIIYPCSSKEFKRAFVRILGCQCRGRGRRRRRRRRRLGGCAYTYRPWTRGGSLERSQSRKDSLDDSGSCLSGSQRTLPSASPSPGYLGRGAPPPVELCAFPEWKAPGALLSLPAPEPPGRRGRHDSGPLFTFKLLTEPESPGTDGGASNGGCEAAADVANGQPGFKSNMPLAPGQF
Nature of the assay: Agonist activity at human alpha1 beta adrenergic receptor expressed in CHOK1 cells co-expressing Galpha15 assessed as increase in calcium influx by measuring fluorescence intensity at 100 uM by FLIPR assay relative to epinephrine. Format: functional, cell-based. In outline:
as §1

In assay [3] the target is Beta-2 adrenergic receptor (Homo sapiens) (UniProt P07550). Nature of the assay: Agonist activity at human beta2 adrenergic receptor expressed in CHOK1 cells co-expressing Galpha15 assessed as increase in calcium influx by measuring fluorescence intensity at 100 uM by FLIPR assay relative to isoproterenol. Format: functional, cell-based. In outline: as §1
Sequence of Beta-2 adrenergic receptor (Homo sapiens) (P07550 whole entry, looked up): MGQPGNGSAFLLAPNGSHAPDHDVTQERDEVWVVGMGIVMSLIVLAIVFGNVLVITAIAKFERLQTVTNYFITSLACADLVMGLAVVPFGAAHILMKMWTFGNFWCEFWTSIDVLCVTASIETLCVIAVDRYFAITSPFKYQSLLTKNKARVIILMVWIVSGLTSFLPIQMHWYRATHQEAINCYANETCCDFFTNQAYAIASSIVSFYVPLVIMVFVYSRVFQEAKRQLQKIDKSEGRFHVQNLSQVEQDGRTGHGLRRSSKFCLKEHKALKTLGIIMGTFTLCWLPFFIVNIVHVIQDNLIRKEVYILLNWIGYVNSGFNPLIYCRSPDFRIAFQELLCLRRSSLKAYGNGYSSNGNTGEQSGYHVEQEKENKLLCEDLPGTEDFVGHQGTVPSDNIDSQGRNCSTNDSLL
In assay [4] the target is Beta-2 adrenergic receptor (Cavia porcellus) (UniProt Q8K4Z4). Briefly: Agonist activity at beta2 adrenergic receptor in guinea pig tracheal smooth muscle assessed as inhibition of histamine-induced tracheal smooth muscle contraction by measuring spasmolysis preincubated for 15 mins in presence of beta adrenergic receptor antagonist propranolol followed by histamine addition.
Sequence of Beta-2 adrenergic receptor (Cavia porcellus) (Q8K4Z4 whole entry, looked up): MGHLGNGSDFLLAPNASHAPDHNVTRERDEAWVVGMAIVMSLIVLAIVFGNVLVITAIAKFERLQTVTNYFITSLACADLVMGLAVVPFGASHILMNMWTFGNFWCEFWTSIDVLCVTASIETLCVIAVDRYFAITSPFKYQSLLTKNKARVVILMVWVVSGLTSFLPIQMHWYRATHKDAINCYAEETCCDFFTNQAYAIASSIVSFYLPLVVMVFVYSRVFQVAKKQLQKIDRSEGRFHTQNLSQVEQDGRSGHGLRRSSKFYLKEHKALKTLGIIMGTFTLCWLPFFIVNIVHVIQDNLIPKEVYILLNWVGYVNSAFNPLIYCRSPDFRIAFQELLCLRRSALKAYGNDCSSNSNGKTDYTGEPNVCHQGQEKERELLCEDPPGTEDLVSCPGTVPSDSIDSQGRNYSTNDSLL

In assay [5] the target is Beta-2 adrenergic receptor (Cavia porcellus, UniProt Q8K4Z4). Nature of the assay: Agonist activity at beta2 adrenergic receptor in guinea pig tracheal smooth muscle assessed as inhibition of histamine-induced tracheal smooth muscle contraction by measuring spasmolysis in absence of beta adrenergic receptor antagonist propranolol.
Sequence of Beta-2 adrenergic receptor (Q8K4Z4 whole entry): as the sequence (Q8K4Z4 whole entry, looked up) above

The source made the active and inactive calls. No cut-off for these calls is given here.

Sequence of Beta-1 adrenergic receptor (Homo sapiens) (P08588 whole entry, looked up): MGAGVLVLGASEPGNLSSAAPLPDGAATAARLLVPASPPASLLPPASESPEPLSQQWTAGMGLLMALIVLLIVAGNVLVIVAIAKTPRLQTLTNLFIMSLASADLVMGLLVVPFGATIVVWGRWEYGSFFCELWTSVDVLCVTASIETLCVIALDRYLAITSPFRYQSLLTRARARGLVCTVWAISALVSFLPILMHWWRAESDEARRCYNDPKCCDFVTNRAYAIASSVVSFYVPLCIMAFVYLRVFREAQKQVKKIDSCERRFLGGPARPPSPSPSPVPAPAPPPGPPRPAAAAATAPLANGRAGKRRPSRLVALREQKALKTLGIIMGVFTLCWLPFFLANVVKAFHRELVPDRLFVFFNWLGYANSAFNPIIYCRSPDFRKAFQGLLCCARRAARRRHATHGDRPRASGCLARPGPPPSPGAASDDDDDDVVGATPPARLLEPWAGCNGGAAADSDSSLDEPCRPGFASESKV

As to `OCc1ccc(C2=NCCc3cc(O)c(O)cc32)o1`, the Activity is -10.4% in assay [1] and 13.7% in assay [2].

Regarding `Oc1ccc(C2NCCc3cc(O)c(O)cc32)cc1` (stereo unspecified), the outcome in assay [3] and in assay [1] was inactive. In addition, in assay [2], the Activity came to 31.9%.

As to `COc1cc(C2NCCc3cc(O)c(O)cc32)cc(OC)c1OC` (stereo unspecified), the result in assay [3] and in assay [1] was inactive. In addition, the Activity in assay [2] was determined as 20.5%.

With `Oc1cc2c(cc1O)[C@@H](Cc1ccccc1)NCC2`, the Activity was found to be 80.3% in assay [1] and 6.1% in assay [2].

As to `Oc1cc2c(cc1O)C(c1cccc3ccccc13)NCC2` (stereo unspecified), the outcome in assay [3] and in assay [1] was inactive. Further, the Activity in assay [2] amounted to 43.8%.

As for `Oc1cc2c(cc1O)C(c1ccccc1)NCC2` (stereo unspecified), the outcome in assay [3] and in assay [1] was inactive. Also, in assay [2], the Activity amounted to 51.5%.

For the compound `CC(C)C[C@H]1NCCc2cc(O)c(O)cc21`, the result in assay [1] was inactive. In assay [2], the Activity stood at 20.5%.

As for `OCc1ccc(C2NCCc3cc(O)c(O)cc32)o1` (stereo unspecified), the Activity in assay [3] is -11.1%; in assay [1], -20.3%; in assay [2] it was 22.3%.

As to `Oc1cccc(C2NCCc3cc(O)c(O)cc32)c1` (stereo unspecified), the outcome in assay [3] and in assay [1] was inactive. The Activity in assay [2] was 14.5%.

As for `Oc1cc2c(cc1O)C(c1ccco1)=NCC2`, the Activity in assay [1] worked out at 73.5%; in assay [2] it was 13.4%.

With `Oc1ccc(C2NCCc3cc(O)c(O)cc32)cc1O` (stereo unspecified), the result in assay [3] and in assay [1] was inactive. The Activity in assay [2] came to 16.6%.

For `Oc1cc2c(cc1O)CCN=C2`, the Activity in assay [1] was -6.22%; in assay [2] it was 24.2%.

As for `CC1NCCc2cc(O)c(O)cc21` (stereo unspecified), the Activity in assay [3] was 2.91%; in assay [1], -11.4%; in assay [2], 22.1%.

Consider `CC(C)CC1NCCc2cc(O)c(O)cc21` (stereo unspecified), for which the inhibition result in assay [4] was “Dose-dependent effect”. The Activity was 64.5% in assay [3] and 7.7% in assay [2]. In addition, the result in assay [1] was inactive. Besides, the 50% effective concentration (EC50) in assay [5] was 2800 nM.

`Oc1cc2c(cc1O)C(Cc1ccccc1)NCC2` (stereo unspecified): the inhibition entry in assay [4] is “Dose-dependent effect”. Moreover, the Activity in assay [3] came out at 44.7%; in assay [1], 99.9%; in assay [2] it was 39.4%. Further, the concentration for a half-maximal effect (EC50) in assay [5] amounted to 800 nM.

With `Oc1cc2c(cc1O)C(c1ccco1)NCC2` (stereo unspecified), the Activity in assay [3] was -9.23%; in assay [1] it was -35.3%; in assay [2], 15.6%.

For the compound `COc1ccccc1C1NCCc2cc(O)c(O)cc21` (stereo unspecified), the result in assay [3] and in assay [1] was inactive. Moreover, the Activity in assay [2] came to 36.3%.

`COc1cc(C2NCCc3cc(O)c(O)cc32)ccc1O` (stereo unspecified): the result in assay [3] and in assay [1] was inactive. Further, the Activity in assay [2] worked out at 11.8%.

As to `COc1ccc(C2NCCc3cc(O)c(O)cc32)cc1` (stereo unspecified), the outcome in assay [3] and in assay [1] was inactive. Also, the Activity in assay [2] was found to be 18.5%.

Regarding `CC1=NCCc2cc(O)c(O)cc21`, the results for the Activity in assay [1] and in assay [2] were -6.31% and 15.9%, respectively.

Take `CC(C)NCC(O)c1ccc(O)c(O)c1` (stereo unspecified) [ISOPROTERENOL]: the concentration for a half-maximal effect (EC50) in assay [5] amounted to 7.9 nM.

With `C[C@@H]1NCCc2cc(O)c(O)cc21`, the Activity in assay [1] was -9.5%; in assay [2], 19.2%.
